Source: PubChem (several laboratories)
An excerpt weighted towards active compounds, which were near 2.1% of everything screened.
Mot1-301 SUMO = blocks SUMOylation pathway, rescuing yeast Mot1-301 growth. S. cerevisiae Mot1-301 growth rescue, ATP luminescence, 38.5C; percent above DMSO median, 100 means doubled. growth rescue, % at 18.8 µM. 1% of 320,000 active;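 active = every valid replicate shows activation above 250% relative to neutral control wells; inactive = the rest, any valid replicate at or below 250%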;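 also: OY570 slx delta 5 strain wells were the positive control but not used for scaling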
APOBEC3A inh = human APOBEC3A DNA deaminase inhibition; P31941; recombinant A3A, FAM/TAMRA ssDNA deamination fluorescence; inhibition, % at 20 µM; 0.41% of 330,000 active; AID 493011;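 active = at least 40% inhibition at 20 µM here, with at most 30% in a related deaminase screen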;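 also: plate controls were A3A with DMSO for no effect and wells lacking A3A enzyme for full effect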
Target sequence (P31941 whole entry, looked up): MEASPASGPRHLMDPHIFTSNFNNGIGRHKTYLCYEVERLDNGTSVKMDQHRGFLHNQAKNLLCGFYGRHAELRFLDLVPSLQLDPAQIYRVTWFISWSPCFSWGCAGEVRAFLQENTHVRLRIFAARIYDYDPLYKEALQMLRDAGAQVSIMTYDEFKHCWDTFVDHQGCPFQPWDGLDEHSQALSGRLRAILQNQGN
ARFGAP1 inh = inhibits rat ARF GTPase activating protein 1; Arfgap1-stimulated ARF1 GTP hydrolysis, GDP FP detection; inhibition, % at 16.5 µM; 0.26% of 360,000 active;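 active = inhibition above a per-plate limit, mean inhibition of low control wells plus 3 SD, cut at about 25% in these data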;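 also: 0% = DMSO wells with enzyme and 100% = wells lacking Arfgap1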
Target sequence (Q62848 1-136 limits assumed): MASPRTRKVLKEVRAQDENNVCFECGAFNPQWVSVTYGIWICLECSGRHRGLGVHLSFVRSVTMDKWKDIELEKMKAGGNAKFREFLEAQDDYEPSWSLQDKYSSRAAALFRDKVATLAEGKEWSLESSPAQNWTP
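Replicates: Single well per compound | Assay system: Truncated rat Arfgap1 GAP domain | Control set: No-Arfgap1 wells (100%) versus DMSO full-reaction wells (0%) | Times: Enzyme reaction 120 min at 25 °C after 20 min preincubation | Reagent: Human ARF1(Δ1-17)-GTP substrate | Measured by: Tracer-displacement fluorescence polarization with EDTA stop, 620/688 nm | Measure: Percent inhibition of Arfgap1-stimulated GTP hydrolysis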
APOBEC3G inh = blocks human APOBEC3G single-stranded DNA deamination; Q9HC16; recombinant A3G, ssDNA deamination FAM/TAMRA fluorescence; inhibition, % at 20 µM; 0.28% of 330,000 active;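 active = inhibition of at least 40% at 20 µM, with no more than 30% in the related APOBEC3A deaminase screen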;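 also: plate controls were DMSO wells with A3G for no effect and wells lacking A3G enzyme for full effect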
ASAP1 GAP inh = ASAP1 ArfGAP inhibition | ASAP1-stimulated ARF1 GTP hydrolysis, GDP FP detection | inhibition, % at 16.5 µM | 0.19% of 360,000 active | AID 624377; in the data active = inhibition above about 25%;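 also: 0% = vehicle with enzyme and substrate and 100% = no enzyme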
C2C12 statin = protects C2C12 myotubes from simvastatin toxicity; ATP luminescence, 48 h; scaled: DMSO 0, geranylgeraniol control 100; rescue of ATP level, % at 7.49 µM; 0.78% of 330,000 active; AID 602340;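 active = mean ATP rescue above about 67%, or every replicate alone reaching that limit, limit read from the data, passing the limit was not always enough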;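 also: myotubes were challenged with 10 µM simvastatin during compound exposure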
Active calls of the source: *; · = no result shown; + = active, no number.

SMILES	Mot1-301 SUMO	APOBEC3A inh	ARFGAP1 inh	APOBEC3G inh	ASAP1 GAP inh	C2C12 statin
CC(=O)OC[C@]12CC[C@H]3[C@@](C)(CC[C@H]4C(C)(C)CCC[C@]34C)[C@@H]1C[C@H](C1=CC(=O)O[C@H]1OC(C)=O)O2	910.1*	1.8	·	-8.4	·	·
C=CCOc1ccc(Br)cc1/C=N/O	-22.0	1.3	-3.9	-0.7	-14.5	126.0*
COc1ccc(S(=O)(=O)Nc2ccc3c(c2)C(=O)N([C@H](C)CO)C[C@@H](C)[C@H](CN(C)C(=O)Nc2ccc(F)cc2)OCCCC[C@H](C)O3)cc1	·	·	·	·	·	-17.0
O=C(CCNS(=O)(=O)c1ccc(Cl)cc1)N1CCN(c2ccccn2)CC1	269.0*	0.9	2.6	1.0	5.5	4.6
Cc1ccccc1OCc1nc2ccccc2c(=O)n1/N=C/c1cn[nH]c1-c1ccc(Br)cc1	14.6	1.3	2.6	-3.4	4.6	·
Cn1ncc(Br)c1C(=O)N/N=C/c1cccc(OC2CSC2)c1	-6.9	-0.3	5.3	-2.1	3.0	1.4
C[C@@H]1CN([C@H](C)CO)C(=O)c2cc(NS(=O)(=O)c3ccc(Cl)cc3)ccc2O[C@@H]1CN(C)S(=O)(=O)c1cn(C)cn1	·	·	·	·	·	-14.6
Cn1cc(/C=C/C(=O)c2ccccc2)c2ccccc21	-16.9	-0.6	10.4	-4.2	-5.5	6.7
O=C(CCc1nnc(CCCCc2ccccc2)o1)N1CCCC(O)C1 (stereo not given)	275.7*	-1.0	-9.4	-7.6	0.8	1.1
Cc1ccc(-c2noc(CCC(=O)NCCN3CCN(Cc4ccccc4)CC3)n2)cc1	12.2	-0.2	-5.4	-4.3	-8.2	-6.9
COc1cccc(S(=O)(=O)N(C)C[C@H]2OCc3ccccc3-c3ccccc3C(=O)N([C@H](C)CO)C[C@@H]2C)c1	·	·	·	·	·	21.2
COc1cc(/C=C(\C#N)c2nc3ccccc3[nH]2)cc(Br)c1OCc1ccccc1	486.9*	3.8	4.3	-3.5	4.2	-9.4
C[C@H]1CN([C@@H](C)CO)C(=O)Cc2cc(NC(=O)Cc3cn(C)c4ccccc34)ccc2O[C@@H]1CN(C)Cc1ccc(Cl)c(Cl)c1	·	·	·	·	·	142.3*
Cc1cc(=O)[nH]c(Nc2c(C)n(C)n(-c3ccccc3)c2=O)n1	673.1	-4.7	-4.4	-8.3	-5.3	123.8*
CCCN1[C@@H]2c3ccc(C4=CCCC4)c(=O)n3C[C@@H]2[C@@H](CO)[C@@H]1C(=O)NCC	·	·	·	·	·	6.4
CSc1nc(NC(C)=O)nc(C)c1Cl	·	·	-0.6	·	15.9	146.8*
O=C(CCSc1nc(-c2ccco2)cc(C(F)(F)F)n1)Nc1ccc2c(c1)OCO2	19.8	-2.2	4.2	-2.0	16.6	96.3*
C[C@H](CO)N1C[C@H](C)[C@H](CN(C)Cc2ccc(Oc3ccccc3)cc2)Oc2c(NS(=O)(=O)c3ccc(Cl)cc3)cccc2C1=O	·	·	·	·	·	79.8*
N=C1/C(=C\c2ccc(Br)o2)C(=O)N=C2SC(CC(=O)N3CCOCC3)=NN12	8.5	20.8	-1.3	8.0	5.2	2.8
C[C@@H]1CN([C@H](C)CO)S(=O)(=O)c2ccc(-c3cccnc3)cc2O[C@@H]1CN(C)C(=O)C1CC1	·	·	·	·	·	-11.4
CCCCCCCCC(=O)NNC(=O)c1c(O)c2ccccc2n(CCC)c1=O	311.6*	-2.9	-10.8	-7.0	-1.6	·
CCn1c(SCC(=O)c2ccc(Br)cc2)nnc1C(C)NC(=O)Cc1ccc(OC)cc1 (stereo not given)	·	8.1	7.2	-3.3	-6.4	3.5
C[C@@H]1CCCCO[C@H](CN(C)S(C)(=O)=O)[C@@H](C)CN([C@@H](C)CO)C(=O)c2cc(NS(=O)(=O)c3ccc(F)cc3)ccc2O1	·	·	·	·	·	102.1*
COc1ccc(N2CCN(CC(=O)c3c[nH]c4ccccc34)CC2)cc1	-5.3	-2.2	9.9	-4.4	10.8	·
COc1ccc([N+](=O)[O-])cc1NC(=O)c1ccc(N2C(=O)CCC2=O)cc1	-36.8	5.2	12.2	-0.8	-0.9	-14.0
SMILES	Mot1-301 SUMO	APOBEC3A inh	ARFGAP1 inh	APOBEC3G inh	ASAP1 GAP inh	C2C12 statin
O=C(Nc1cccc(-c2cccc(Cl)c2)c1)C1CCN(CC2CCOC2)CC1 (stereo not given)	194.5	-1.6	-9.2	-5.2	4.9	-22.8
Cc1nnc(-c2ccccc2)c(=O)n1/N=C/c1c(O)ccc2ccccc12	-15.3	-10.7	-11.6	-13.8	-2.7	84.1*
C[C@H]1CN([C@@H](C)CO)S(=O)(=O)c2ccc(C#CC3CCCC3)cc2O[C@@H]1CN(C)Cc1cccnc1	·	·	·	·	·	-81.4
COC(=O)c1cc(OC)c(OC)cc1NC(=O)Nc1ccc(OC)cc1	20.6	-1.6	6.1	-2.8	4.8	·
CCOC(=O)C(=O)/C(=C\N(C)C)c1onc(-c2c(Cl)cccc2Cl)c1C(=O)OC	-10.7	-3.4	5.3	-7.7	-16.0	84.8*
O=C(NCCc1ccccc1)C(=O)NCC1CCCN1S(=O)(=O)c1cccs1 (stereo not given)	355.1*	-0.8	13.1	-5.5	-2.9	-4.1
COc1ccccc1NC(=O)CCc1c(C)[nH]c(=O)c(C#N)c1C	-6.0	-0.4	-0.5	-2.9	-5.2	97.3*
CC1=C(C(=O)NCc2ccccc2)C(c2cccs2)NC(=S)N1 (stereo not given)	-11.3	-2.7	-16.1	-9.3	5.2	98.1*
CCCC(O)(c1ccc(Cl)cc1)C(CN1CCOCC1)c1ccc(Cl)cc1 (stereo not given)	291.6*	-6.2	-15.4	-8.4	-3.7	17.1
Cc1ccc(CSCCNC(=O)CCSc2ccccc2)cc1	20.0	-2.6	7.7	-7.2	-5.9	-4.7
COCCNC(=O)C[C@@H]1CC[C@@H]2[C@H](COc3ccc(NC(=O)c4cnccn4)cc3C(=O)N2C)O1	·	·	·	·	·	5.9
CCCNS(=O)(=O)c1ccc(OCC(=O)OC)cc1	287.9	1.7	-0.3	-1.4	-8.5	130.5*
Cc1cccc(NC2=C/C(=N/S(=O)(=O)c3cccs3)c3ccccc3C2=O)c1	-10.0	·	11.9	·	32.9*	·
COC(=O)CCC(=O)NC(=S)Nc1sc(C)c(C)c1C(N)=O	-25.1	-7.4	-4.6	2.2	1.1	·
CN(C)/N=C/c1ccc(/C=N/NC(N)=S)o1	422.2*	3.1	1.4	-7.8	-9.9	·
CCNC(=O)C[C@H]1CC[C@H]2[C@@H](COC[C@H](O)CN2C(=O)c2cc(Cl)cc(Cl)c2)O1	·	·	·	·	·	2.4
COc1ccc(-c2cc(C(F)(F)F)nc(S(C)(=O)=O)n2)cc1	589.5*	-3.7	1.8	-6.4	0.6	14.5
O=C(C(=O)c1ccc(O)cc1)c1ccccc1	356.3*	-0.3	1.9	-6.4	-4.3	-6.5
O=C(Nc1ccc(Oc2cccc(C(F)(F)F)c2)nc1)c1ccco1	342.1*	2.0	11.9	-3.2	4.7	-22.5
CC(=O)C1=C(C)Nc2ncnn2C1c1cccc(O)c1 (stereo not given)	335.9*	7.7	2.2	-5.4	18.8	1.0
COc1ccc(C(N)CCc2ccc(C)o2)cc1 (stereo not given)	-4.2	-4.6	4.7	-4.7	1.1	136.9*
CCOC(=O)c1cnn(-c2ncnc3sc(C)c(C)c23)c1N	126.5	-0.1	-14.2	10.6	-8.1	81.1*
Cc1cc(-c2nc3ncccc3o2)ccc1N	-13.1	-1.9	-1.7	-4.3	0.5	99.8*
C[C@@H]1CCCCO[C@H](CN(C)S(=O)(=O)c2ccc(F)cc2)[C@H](C)CN([C@@H](C)CO)C(=O)c2cc(NS(C)(=O)=O)ccc2O1	·	·	·	·	·	81.2*
